Screens: PubChem BioAssay, several laboratories
Beta2AR agonist: activates human beta-2 adrenergic receptor causing internalization; response, % (concentration not given with the values); Am2.2-beta2AR cells, FAP receptor internalization, flow cytometry; 340,000 compounds, 0.43% hits; AID 504454;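 active = response above a set limit, near 3 SD of response in nonfluorescent compounds, cut at about 42% in these data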
UPR XBP1 act: adaptive UPR (XBP1) activation; CHO-XBP1 luciferase reporter, IRE1-XBP1 UPR activation, luminescence; percent of tunicamycin response, DMSO as zero; activation, % at 20 µM; 330,000 compounds, 0.33% hits; AID 463104;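 active = versus positive control, 20 µM dose yields 30% or more activation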;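 also: 100% = tunicamycin at 10 µg/mL and 0% = DMSO only wells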
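Material: CHO cell line with stable XBP1 luciferase reporter; schedule: 16-18 h cell attachment at 37 °C, then 6 h compound exposure; signal: glow luminescence from Steady-Glo reagent; medium: serum-containing F12 medium, 10% FBS; benchmarks: tunicamycin 10 µg/mL and vehicle-only wells; read-out: percent activation relative to tunicamycin reference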
CHOP UPR activ: apoptotic UPR (CHOP) activation. CHO-CHOP luciferase reporter, luminescence; percent of tunicamycin response over DMSO baseline. activation, % at 10 µM. 330,000 compounds, 0.34% hits. AID 449763;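 active = at 10 µM dose, activation of 40% or more, normalized to positive control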;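 also: 100% = tunicamycin at 10 µg/mL and 0% = DMSO alone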
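Dosing – one dose, 10 µM in 0.5% DMSO · System – CHO-CHOP cells, stable luciferase reporter of PERK-eIF2a-CHOP signalling · Input – 500 cells/well · Control set – tunicamycin 10 µg/mL final as positive, DMSO-only wells as negative · Timing – 6 h compound treatment, 37 °C · Measure – % activation vs tunicamycin · Technique – luminescence read with Steady-Glo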
CHOP inh: blocks CHOP induction under ER stress; CHO-K1 CHOP-promoter luciferase, tunicamycin-induced, 15-18 h; inhibition, % at 10 µM; 220,000 compounds, 3.8% hits; AID 2732;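 active = compounds that reduced the stress-induced luciferase reporter signal by more than about 70% of percent inhibition, limit read from the data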;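 also: 0% = tunicamycin plus vehicle and 100% = wells without tunicamycin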
VLA-4 inh: inhibition in a human VLA-4 binding assay; VLA-4 expressing cells, ligand binding flow cytometry; AID 2557; P13612; inhibition, % (about 7 µM as worked out from the volumes in the protocol); 330,000 compounds, 0.2% hits; in the data active = inhibition above about 50%
Target sequence (P13612 whole entry, looked up): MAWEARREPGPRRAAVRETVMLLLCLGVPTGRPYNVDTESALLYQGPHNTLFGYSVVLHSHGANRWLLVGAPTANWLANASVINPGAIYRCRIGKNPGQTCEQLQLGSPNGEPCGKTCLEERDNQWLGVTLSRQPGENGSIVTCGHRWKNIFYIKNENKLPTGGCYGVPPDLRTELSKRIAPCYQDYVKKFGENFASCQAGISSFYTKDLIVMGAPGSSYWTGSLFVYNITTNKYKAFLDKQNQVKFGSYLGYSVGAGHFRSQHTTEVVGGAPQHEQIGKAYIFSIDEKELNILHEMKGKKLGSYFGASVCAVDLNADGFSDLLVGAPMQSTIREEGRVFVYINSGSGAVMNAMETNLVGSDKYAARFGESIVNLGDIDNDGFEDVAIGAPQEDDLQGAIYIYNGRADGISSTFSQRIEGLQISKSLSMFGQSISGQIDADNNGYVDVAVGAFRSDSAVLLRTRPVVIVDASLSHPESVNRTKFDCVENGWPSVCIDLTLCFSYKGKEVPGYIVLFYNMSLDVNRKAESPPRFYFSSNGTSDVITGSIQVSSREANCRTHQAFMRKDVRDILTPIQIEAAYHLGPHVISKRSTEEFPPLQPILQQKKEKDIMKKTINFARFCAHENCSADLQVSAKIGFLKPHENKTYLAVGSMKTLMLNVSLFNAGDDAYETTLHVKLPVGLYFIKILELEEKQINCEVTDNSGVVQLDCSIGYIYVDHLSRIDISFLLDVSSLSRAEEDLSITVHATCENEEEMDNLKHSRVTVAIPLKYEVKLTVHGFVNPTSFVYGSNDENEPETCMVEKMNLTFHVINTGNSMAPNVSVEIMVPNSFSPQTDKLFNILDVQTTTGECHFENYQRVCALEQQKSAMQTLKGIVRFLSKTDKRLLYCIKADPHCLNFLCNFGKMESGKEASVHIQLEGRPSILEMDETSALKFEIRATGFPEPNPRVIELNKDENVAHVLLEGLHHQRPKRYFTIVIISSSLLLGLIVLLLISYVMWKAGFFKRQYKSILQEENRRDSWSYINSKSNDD
CHOP confirm: confirmation of CHOP induction inhibitors. shares compounds with CHOP inh. CHO-CHOP promoter luciferase reporter, tunicamycin-induced, luminescence. inhibition, % at 10 µM. 2,100 compounds, 45% hits. AID 504437;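 active = mean of three repeat readings of reporter signal inhibition above a set limit, cut at about 70% in these data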;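 also: 0% = tunicamycin plus vehicle and 100% = wells lacking tunicamycin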
* marks the source's active call; other numbers are inactive results; i = inactive; / = no result given. The entries come from a sample that favours hits as a whole.

SMILES	Beta2AR agonist	UPR XBP1 act	CHOP UPR activ	CHOP inh	VLA-4 inh	CHOP confirm
CCOC(=O)CN1C(c2ccc(O)cc2)Nc2ccc(Br)cc2C1c1ccccc1 (stereo not drawn)	3	-1	3	108*	-6	119*
Cc1cc(NC(=O)NN2CCOCC2)nn1-c1c(Cl)cc(Cl)cc1Cl	-5	6	0	7	12	/
CN(C)CCNC=C(C(=O)Nc1ccc(Cl)cc1Cl)C(=O)Nc1ccc(Cl)cc1Cl	25	29	6	99*	24	26
CCCOc1ccc(N2C(=O)CC(SC(=NCC)Nc3cccc(F)c3)C2=O)cc1 (stereo not drawn)	10	2	-2	105*	4	108*
CCOC(=O)c1cnc(-n2nc(C)cc2C)nc1Nc1ccc(O)cc1	-18	-4	-6	104*	5	110*
COCCN(CCOC)C(=O)CSc1ccc(S(=O)(=O)N2CCN(C)CC2)cn1	-1	-1	0	/	15	/
COc1cccc(OC)c1C(=O)OCC(=O)NC(=O)NCc1ccccc1	4	0	3	-10	4	/
Cc1cccc(C)c1N1CCN(c2ccc3nnc(C(F)(F)F)n3n2)CC1	7	1	2	106*	-7	102*
Cc1ccc(Nc2nc(N)c([N+](=O)[O-])c(NCc3ccco3)n2)cc1	9	5	6	101*	26	24
CC(NC(=O)CCN1C(=O)c2ccccc2C1=O)c1ccc2c(c1)CCCC2 (stereo not drawn)	-13	0	0	28	3	/
COc1ccc(CNC(=O)CC2C[C@H](C(=O)N3CCCCC3)[C@@]3(C)c4[nH]c5ccccc5c4CCN3C2=O)cc1OC (stereo partly drawn)	10	-3	1	/	33	/
O=C1c2ccccc2C(=O)c2c1oc(C(F)(F)F)c2C(=O)c1ccccc1	10	-6	-2	107*	19	121*
CC(=O)N1c2ccc(S(=O)(=O)N(C)CC(=O)NC3CCCCC3C)cc2CC1C (stereo not drawn)	-15	-4	-2	/	12	/
Cc1cccc(/C=C(\c2nc3ccccc3[nH]2)S(=O)(=O)c2ccccc2)c1	25	/	/	40	/	/
O=C(Nc1ccccc1)Nc1cccc(C(F)(F)F)c1	7	8	1	32	3	/
COc1ccc(S(=O)(=O)Nc2cccc(-c3ccc(N4CCCCCC4)nn3)c2)c(OC)c1	-5	3	7	/	0	/
FC(F)(F)c1cc(-c2cccs2)nc(-n2cc(Br)cn2)n1	15	1	-1	97*	8	73*
N#Cc1c(Cl)c(Cl)c2nnc(-c3ccc(Br)cc3)n2c1Cl	/	0	1	104*	-23	-7
O=C1c2cccc3c([N+](=O)[O-])ccc(c23)C(=O)N1c1ccc(Cl)cn1	35	-6	16	109*	-33	51
O=C(O)c1ccc(COc2ccccc2Cl)cc1	10	0	3	-10	-3	/
CCCc1cc(C(=O)Cc2ccc(F)cc2)c(O)cc1O	-1	1	-1	100*	17	122*
Cc1sc2ncnc(N/N=C/c3cccc(O)c3)c2c1C	-2	1	7	31	18	/
COc1ccc(/C=C/C(=O)NC(=S)NNC(=O)c2cccnc2)cc1	2	-3	0	98*	-6	77*
CCOC(=O)c1cc(S(=O)(=O)N(C)Cc2ccccc2)cn1C	-7	-5	-3	/	16	/
CC(C)[C@H](NC(=O)N1CC(=O)Nc2ccccc21)C(=O)N[C@H](C(=O)O)c1ccccc1	2	-1	-2	/	30	/
SMILES	Beta2AR agonist	UPR XBP1 act	CHOP UPR activ	CHOP inh	VLA-4 inh	CHOP confirm
CCc1c(O)c(/C(C)=N\O)c(=O)n(-c2ccccc2)c1-c1ccccc1	5	-1	2	5	2	/
CC1=C/C(=N\OS(=O)(=O)c2ccccc2)C(C)=CC1=O	20	-6	-11	111*	7	128*
O=C(CCl)Nc1cc(-c2ccccc2)nn1-c1ccccc1	4	-6	12	/	-47	83*
Cc1ccccc1OCc1nc(-c2ccccc2)no1	-6	3	6	100*	-10	0
CCc1nc(SCC(=O)Nc2nccs2)c2oc3ccccc3c2n1	-14	21	-1	102*	7	23
Cc1cc(NCCCN)nc(-c2ccccc2O)n1	1	-1	-2	101*	4	-10
COC(=O)c1ccc(-c2sc3nc(N4CCOCC4)c4c(c3c2N)CC(C)(C)OC4)o1	9	-2	-1	102*	-2	-146
CC(Oc1ccccc1F)C(=O)NNC(=O)c1cccc(S(=O)(=O)N2CCN(C)CC2)c1 (stereo not drawn)	-2	3	0	/	2	/
Brc1csc(C=Nc2ccc3c(c2)OCCOCCOCCOCCO3)c1	6	-1	0	-18	2	/
O=C(c1ccc(N2C(=O)c3ccccc3C2=O)cc1)N1CCCCC1	4	3	0	/	-1	/
O=C(Nc1ccc(Nc2ccccc2)cc1)c1ccc(Cl)cc1	1	-2	1	/	-2	/
Cc1cc(Cl)c(S(=O)(=O)N2CCN(c3cccc(C)c3C)CC2)cc1OCC(N)=O	-1	-4	0	107*	2	70
C=CCN1C(=O)c2ccc(C(=O)N(CCC)CC(=O)Nc3ccccc3C)cc2C1=O	2	0	-1	/	2	/
O=C(OCc1cc(Cl)ccc1OC(F)F)c1ccc([N+](=O)[O-])o1	/	4	3	/	1	/
COc1cccc(/C=C2\N=C(SC)SC2=O)c1OC	3	2	-2	64	20	/
CC1=NN(c2ccc(C)c(C)c2)C(=O)/C1=C\C=C\c1ccc([N+](=O)[O-])o1	17	1	25	108*	-274	21
NC(=O)CC(NC(=O)Cc1ccc(Br)cc1)c1ccc(N2CCN(c3ccccc3)CC2)c([N+](=O)[O-])c1 (stereo not drawn)	-3	-1	0	103*	6	32
C=C(C)COc1ccc2c(C)c(C)c(=O)oc2c1OCC(=C)C	-7	-7	-2	66	4	/
O=C(N/N=C/c1cccs1)c1cccc(NC(=O)c2ccc(Cl)cc2)c1	/	13	-1	104*	-10	118*
Cc1cc(-c2cc(-c3ccc(Cl)cc3)nc(N)c2C#N)co1	-3	2	-3	106*	-152	-48
CC(C)C[C@H](NC(=O)c1nc[nH]c1C(=O)NCC(=O)OC(C)(C)C)C(=O)OCc1ccccc1	12	1	-2	101*	-26	114*
O=C(NC1CC2CCCC(C1)N2Cc1ccccc1)c1cccc(Cl)c1 (stereo not drawn)	2	-5	1	/	-7	/
